Calls of active or inactive are those of the source.
Legend:
Rattus norvegicus [1] = experiment: Antialzheimer activity in Wistar rat scopolamine-induced cognition impairment model assessed as decrease in amount of errors plus baits not found during exploration at 1 umol/100 g body weight, ip treated for 5 mins prior to scopolamine-challenge measured after 20 to 120 mins by eight-arm radial maze test; type: functional, organism-based
How it was run: (§1)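 Female 60-day-old Wistar rats (Han:Wist) trained in an eight-arm radial maze to error-free trials under 60 s on three consecutive days; each animal served as its own control. Test agent given i.p. in saline 5 min before scopolamine (0.05 mg/100 g b. wt., i.p. in saline). Errors plus baits not found after 10 min, and total searching time, recorded before and 20, 60, 120 min after scopolamine; n = 14, mean ± SEM.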

[2] = biological target: Amyloid-beta precursor protein (Homo sapiens) (UniProt P05067); experiment: Inhibition of amyloid beta (1 to 42) aggregation (unknown origin) at 5 to 100 uM after 1 hr by thioflavin T fluorescence assay
Sequence of Amyloid-beta precursor protein (Homo sapiens) (P05067 whole entry): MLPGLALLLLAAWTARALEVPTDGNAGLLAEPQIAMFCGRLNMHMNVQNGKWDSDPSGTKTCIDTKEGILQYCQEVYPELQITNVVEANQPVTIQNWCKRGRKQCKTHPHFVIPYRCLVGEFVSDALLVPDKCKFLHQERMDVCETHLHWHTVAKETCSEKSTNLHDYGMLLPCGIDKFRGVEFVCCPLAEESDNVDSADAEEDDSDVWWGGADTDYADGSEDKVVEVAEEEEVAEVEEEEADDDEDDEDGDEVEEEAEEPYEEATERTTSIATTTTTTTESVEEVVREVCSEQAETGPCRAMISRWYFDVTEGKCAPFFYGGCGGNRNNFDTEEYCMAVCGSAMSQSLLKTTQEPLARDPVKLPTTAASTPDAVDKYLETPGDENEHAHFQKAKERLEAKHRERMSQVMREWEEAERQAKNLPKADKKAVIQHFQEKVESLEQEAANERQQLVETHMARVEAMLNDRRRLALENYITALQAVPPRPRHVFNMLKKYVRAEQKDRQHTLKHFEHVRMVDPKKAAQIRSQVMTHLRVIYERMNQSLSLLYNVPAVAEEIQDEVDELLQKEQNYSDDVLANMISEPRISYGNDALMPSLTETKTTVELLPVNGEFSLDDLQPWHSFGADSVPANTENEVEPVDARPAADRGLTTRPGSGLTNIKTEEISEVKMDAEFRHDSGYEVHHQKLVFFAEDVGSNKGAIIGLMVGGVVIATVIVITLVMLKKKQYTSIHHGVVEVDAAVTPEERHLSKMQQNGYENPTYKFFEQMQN
How it was run: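 Aβ42 stock 200 μM in DMSO, centrifuged 12,000 rpm 10 min; supernatant used. ThT in 50 mM glycine-NaOH pH 8.5 then added. Fluorescence read at ex 430 / em 488 nm. Curcumin as positive control.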

PC-12 = experiment: Neuroprotective activity in rat PC12 cells assessed as decrease in amyloid beta (1 to 42)-induced cytotoxicity at 0.08 to 10 uM after 24 hrs by MTT assay; type: functional, cell-based
How it was run: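 PC12 cells grown in F-12 with 10% FBS, 37 °C, 5% CO2. Seeded at 2000 cells/well for 24 h. Aβ42 pretreated with HFIP, then brought to 100 μM in medium and held at 4 °C for 24 h. Compound (final […]–10 μM, DMSO <0.5%) given with Aβ42 (final 5 μM) for 24 h. MTT 4 h, formazan read at 540 nm. Expressed as % of control; three independent trials, mean ± SEM.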

Rattus norvegicus [3] = experiment: Antialzheimer activity in Wistar rat scopolamine-induced cognition impairment model assessed as total exploration time at 1 umol/100 g body weight, ip treated for 5 mins prior to scopolamine-challenge by eight-arm radial maze test relative to control; type: functional; how it was run: as §1

COc1ccc2c3c1O[C@H]1C[C@@H](O)C=C[C@@]31CCN(C)C2
inactive: Activity (Rattus norvegicus [1]) | inhibition [2] | Activity (PC-12) | Activity (Rattus norvegicus [3])
